Screening results as filed in PubChem.
Rows were chosen to be rich in hits. Some 1.9% of all compounds tested hit in one or more screens of this group.
MsrA inhibitor – bovine MsrA enzyme inhibitors, primary screen, biochemical, absorbance, HTS; AID 651718, 2012; 0.75% of 360,000 active; inhibition, % at 15.5 µM; Methionine sulfoxide reductase A (Bos taurus); purified bovine MsrA, absorbance read-out;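 note: 0% = vehicle wells with enzyme and 100% = reference inhibitor wells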
MsrA act – bovine MsrA enzyme activators, primary screen, biochemical, absorbance, HTS. Methionine sulfoxide reductase A (Bos taurus). purified bovine MsrA, absorbance read-out. activation, % at 10.6 µM. 0.3% of 360,000 active; in the data active = activation above about 7.5%;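 note: 0% = vehicle and 100% = reference activator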
Vif imaging – HIV Vif self-association inhibitors, primary screen, imaging, HEK293T, single point; HEK293T cells, Vif self-association by quenched fluorescence, 24 h; inhibition, % at 7.49 µM; 0.35% of 340,000 active; in the data active = inhibition above about 50%, passing the limit was not always enough; inconclusive = no clear call, values can overlap the other calls; inactive = below about 31%
N-glyco inh – increase of ERlucT glycosylation luciferase signal, primary screen, N-linked glycosylation inhibitor project, D54 ERlucT cells, luminescence, set 2. 0.23% of 360,000 active. D54 ERlucT glycosylation luciferase reporter, 24 h; percent of 100 nM tunicamycin response. AID 588692, 2011. reporter increase, % at 12.5 µM;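 active = mean luciferase reporter signal, scaled so untreated is 0 and the glycosylation-blocking control 100, at or above a set limit in every replicate; inconclusive = mean reaches the limit but not every replicate does; inactive = mean below the limit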;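 note: luciferase carries N-glycosylation sites so blocking glycosylation raises the light; 0% = median of neutral control wells and 100% = median of 100 nM tunicamycin wells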
UCH37 DUB inh – inhibitors of human UCH37 deubiquitinase, primary screen, biochemical, Ub-AMC cleavage, fluorescence. inhibition, % (no concentration beside the values). 0.33% of 330,000 active. purified proteasome/UCH37. Ubiquitin carboxyl-terminal hydrolase isozyme L5 (Homo sapiens), Q9Y5K5;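 active = mean inhibition over replicate wells above about 20%, limit read from the data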;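 note: 0% = compound-free wells with enzyme and 100% = wells lacking proteasome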
Target sequence (Q9Y5K5 whole entry, looked up): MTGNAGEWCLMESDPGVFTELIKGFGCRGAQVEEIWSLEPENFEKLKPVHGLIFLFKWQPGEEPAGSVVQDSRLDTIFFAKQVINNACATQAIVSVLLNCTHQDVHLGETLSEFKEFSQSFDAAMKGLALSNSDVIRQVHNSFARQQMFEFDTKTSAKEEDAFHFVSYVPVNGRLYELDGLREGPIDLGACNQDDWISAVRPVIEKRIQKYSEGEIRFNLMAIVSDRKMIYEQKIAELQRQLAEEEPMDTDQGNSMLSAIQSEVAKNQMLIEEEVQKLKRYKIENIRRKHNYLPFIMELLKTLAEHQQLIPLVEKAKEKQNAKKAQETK
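Material: Human UCH37 enzyme supplied as purified proteasome complex | Schedule: 30 min compound-proteasome preincubation then 25 min substrate reaction, room temperature | Detection: AMC fluorescence from Ub-AMC cleavage, excitation 355 nm, emission 460 nm | Benchmarks: Wells without proteasome as full block, compound-free enzyme plus substrate as uninhibited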
aDG glyco act – activators of alpha-DG glycosylation, primary screen, uHTS, Pro5-aDG cells, AlphaScreen; alpha-DG glycosylation AlphaScreen (IIH6); 0% Pro5, 100% B10-LARGE cell signal; activation, % at 10 µM; 0.22% of 360,000 active; AID 624168, 2012;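 active = activation of at least 8% versus controls, or a plate z-score of at least 8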;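 note: Pro5 are CHO cells carrying HIG-tagged alpha-DG that lacks glycosylation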
MsrA inh confirm – bovine MsrA inhibitors, retest, confirmation, biochemical, absorbance, HTS. 41% of 2,300 active. shares compounds with MsrA inhibitor. AID 651822, 2012. purified bovine MsrA, absorbance read-out. inhibition, % at 15.5 µM;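 note: coupled to thioredoxin reductase with NADPH and selenocystamine and DMSO as substrate; 0% = vehicle only and 100% = full effect of reference inhibitor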
* hit, by the source's call; i = inactive; ? = inconclusive; · = no result given. Cut-off read from the data, not from the text of the source, unless noted: active = inhibition above about 4.5%; inactive = the rest.

SMILES | MsrA inhibitor | MsrA act | Vif imaging | N-glyco inh | UCH37 DUB inh | aDG glyco act | MsrA inh confirm
Cc1ccc(CNC(=O)c2ccc3c(c2)NC(=O)C(N2CCOCC2)S3)cc1 (configuration not stated) | 0.0 | -9.8 | -4.4 | -1.4 | 4.8 | 0.2 | ·
COc1cc(/C=N/Nc2nc(=O)[nH]nc2C)ccc1O | 4.7* | -7.8 | 1.0 | -0.6 | · | -0.2 | 5.4*
c1cnn(-c2cncc(-n3cccn3)n2)c1 | 14.1* | -4.3 | 3.4 | 0.1 | -8.2 | 0.1 | 10.3*
Cn1c(=O)c(=O)n(C)c2cc(N3CCCC3)c(NS(=O)(=O)c3ccc(F)cc3)cc21 | 2.7 | -1.7 | 7.3 | 6.9 | 5.5 | -0.2 | ·
COc1cc(C(=O)NN=C(C)Cc2ccccc2)cc(OC)c1OC | · | · | · | · | 1.6 | · | ·
Cc1cc(C(=O)Nc2ccc(S(=O)(=O)Nc3onc(C)c3C)cc2)cs1 | -0.2 | -10.0 | 2.7 | 0.6 | 1.8 | -0.1 | ·
COc1cccc(/C=N/n2c(C3CCCCC3)n[nH]c2=S)c1 | 8.2* | 2.2 | -8.6 | -1.6 | · | 0.1 | 6.5*
COc1ccccc1-n1c(C)cc(/C=C2\C(=N)N3N=C(CC(=O)N4CCOCC4)SC3=NC2=O)c1C | 5.3* | -1.3 | 17.7 | 0.7 | 4.9 | -0.1 | 3.8
CC(=O)Nc1ccc(Nc2nc(-c3sc(NC(C)=O)nc3C)cs2)cc1 | 0.9 | -4.2 | -3.0 | -2.1 | · | -0.1 | ·
COc1ccc2[nH]c(C(=O)NN=Cc3ccc(OC)c(O)c3)cc2c1 | · | · | · | · | -18.6 | · | ·
COc1ccc(NC(=O)Cn2nnc(C(=O)NCCc3ccccc3)c2N)cc1 | 0.2 | 0.4 | -7.3 | -0.3 | 2.0 | -0.2 | ·
CCCC1S/C(=N/N=C/c2cccs2)NC1=O (configuration not stated) | 3.4 | -5.6 | -1.8 | 1.1 | · | 0.0 | ·
COc1ccc2c(c1OC)C(=O)OC2CC(=O)c1ccc(N(C)C)cc1 (configuration not stated) | 4.7* | -3.1 | -0.8 | 1.1 | 12.9 | 0.1 | 4.6*
CCOc1cc(/C=C(/C#N)c2ccc(F)cc2)ccc1OCc1ccc(C(=O)O)o1 | 6.7* | -10.0 | 11.5 | 1.0 | 10.3 | 0.6 | 4.5
C=CCNc1nc(NCCNC(C)=O)c2sc(-c3ccccc3)cc2n1 | 4.7* | 2.9 | -8.7 | -2.0 | · | 0.0 | 0.7
CN(C)c1ccc(C=NCC2(O)CCOC(C)(C)C2)cc1 (configuration not stated) | 5.2* | -9.7 | 2.3 | 1.3 | 13.2 | 0.0 | 4.8*
Cc1ccc2nc(/C(C#N)=C/c3ccc(O)c(O)c3)[nH]c2c1 | 2.1 | -8.0 | 19.8 | 5.9 | · | -0.3 | ·
C[C@H]1CN([C@@H](C)CO)C(=O)Cc2cc(NC(=O)CCC(F)(F)F)ccc2O[C@H]1CN(C)S(C)(=O)=O | -0.4 | -0.8 | 13.3 | 0.3 | 4.7 | -0.1 | ·
COc1cc(OC)c(C=NNC(=O)COc2cccc3cccnc23)c(OC)c1 | · | · | · | · | 0.2 | · | ·
Cc1cccn2c(=O)nc(SCC(=O)N3CC(C)OC(C)C3)nc12 (configuration not stated) | 5.5* | -5.0 | -7.2 | -2.2 | -0.1 | 0.0 | 1.6
CNC(=O)c1cc2ccc(OC)cc2oc1=O | 5.2* | -4.3 | 4.7 | 3.1 | i | 0.0 | 5.7*
CC(=NNC(=O)CN1CCN(S(=O)(=O)c2ccc(Br)cc2)CC1)c1ccco1 | · | · | · | · | -0.7 | · | ·
CCN(CC)c1ccc(C=Nc2cccnc2Cl)c(O)c1 | 5.5* | -4.5 | -6.1 | -0.9 | 14.5 | 0.1 | 6.6*
Cc1ccc(-n2ccc(=O)c(C(=O)Nc3ccc(S(=O)(=O)Nc4onc(C)c4C)cc3)n2)cc1 | 4.8* | -11.9 | 4.1 | 2.6 | 13.9 | -0.3 | 2.1
Cc1ccc(/C=N\NC(=O)c2ccc3c(c2)OCO3)o1 | 4.9* | -7.7 | -0.6 | 1.4 | · | -0.1 | 5.4*
SMILES | MsrA inhibitor | MsrA act | Vif imaging | N-glyco inh | UCH37 DUB inh | aDG glyco act | MsrA inh confirm
O=C(CCN1C(=O)S/C(=C/c2ccccc2)C1=O)Nc1ccc(O)c(C(=O)O)c1 | 6.5* | -0.4 | -23.5 | 6.4 | -19.3 | -0.4 | 3.8
O=C(Nc1nc2ccccc2n1Cc1ccc(Cl)cc1)c1ccco1 | 0.3 | -0.3 | 5.9 | 6.8 | -96.6 | 2.0 | ·
CC(CC(=O)Nc1cccnc1)=NNC(=O)C(=O)NC(C)C | · | · | · | · | 4.5 | · | ·
CN(C)c1ccc(-c2nc3ccccn3c2N=Cc2ccc(Br)cc2)cc1 | · | · | · | · | 0.7 | · | ·
CC(C)C1S/C(=N/N=C/c2cccs2)NC1=O (configuration not stated) | 6.8* | -8.1 | -3.3 | 1.0 | · | -0.3 | 3.5
Cn1c(=O)n(CCO)c(=O)c2c1nc(Br)n2Cc1ccccc1 | -0.3 | -2.5 | 1.7 | -1.0 | 4.1 | -0.1 | ·
COC(=O)CC/C(C)=N\Nc1ccc([N+](=O)[O-])cc1[N+](=O)[O-] | 6.3* | -2.7 | 7.5 | 1.3 | · | 0.5 | 9.5*
COc1cccc(NC(=S)N2CCN(S(=O)(=O)c3ccc(F)cc3)CC2)c1 | -0.7 | -2.9 | 1.4 | -2.1 | 4.6 | -0.2 | ·
COc1cc(/C=C/C(=O)c2c(O)ccc3c(C)cc(=O)oc23)ccc1O | 6.9* | -7.8 | 9.1 | -4.4 | 9.2 | -0.1 | 6.1*
Cc1ccc(C)n1-n1c(C)nc2scc(-c3cccs3)c2c1=O | 29.1* | -1.9 | -17.4 | -1.9 | 5.4 | 0.2 | 25.0*
CC(=NO)C(=O)NCc1ccccn1 | · | · | · | · | -0.2 | · | ·
CC(=NOC(=O)c1c(-c2c(Cl)cccc2Cl)noc1C)c1cnccn1 | · | · | · | · | 2.4 | · | ·
CN(C)c1ccc(/C=C(/NC(=O)c2ccccc2)C(=O)N2CCCC2)cc1 | 5.4* | -3.8 | -4.8 | 1.0 | 12.0 | 0.0 | 3.1
C=CCOCCN(C)C1=NS(=O)(=O)c2cc([N+](=O)[O-])ccc21 | 13.8* | 1.1 | 0.3 | 4.1 | 4.8 | 2.4 | 7.2*
COc1cccc2cc(C(=O)Nc3ccccc3Cl)c(=NNS(=O)(=O)c3ccccc3)oc12 | · | · | · | · | 7.7 | · | ·
C/C(=N\N=C1\NC(=O)CC(C(=O)O)S1)c1cccs1 (configuration not stated) | 5.0* | -7.6 | -2.5 | 0.4 | · | -0.1 | 2.8
CC(C)NC(=S)NN=CC1=CCC2CC1C2(C)C (configuration not stated) | · | · | · | · | 2.6 | · | ·
O=C(N/N=C/c1c[nH]c2ccccc12)c1cccc(O)c1 | 4.3 | -2.6 | -5.5 | 3.0 | · | 0.0 | ·
CCOC(=O)C(=NNc1ccc(OC)cc1)c1csc(Nc2ccccc2)n1 | · | · | · | · | 1.4 | · | ·
Cc1ccc(C2(c3noc(CN(C)CC4CCCCO4)n3)CCCC2)cc1 (configuration not stated) | 0.0 | -2.4 | 3.0 | -1.5 | 3.0 | 0.0 | ·
O=C(CCN1C(=O)/C(=C/c2cccs2)SC1=S)Nc1ccc(O)cc1 | 0.1 | -2.1 | 1.6 | -4.5 | 7.5 | 0.1 | ·
CC1(C)Cc2c(sc(NC(=O)c3ccco3)c2C(=O)O)CO1 | 4.7* | -3.1 | -1.6 | 1.6 | 12.1 | 0.3 | 2.8
CCOC(=O)C1CCCN(C(=O)c2cnn3c(C(F)(F)F)cc(-c4ccccc4)nc23)C1 (configuration not stated) | 5.3* | -1.5 | 0.3 | 2.3 | -5.5 | 0.3 | 2.6
O=C(N/N=C/c1ccc(O)c([N+](=O)[O-])c1)C(O)(c1ccccc1)c1ccccc1 | 6.4* | -4.7 | -7.3 | 1.0 | · | -0.1 | 4.9*
COCCCNC(=O)C(=O)N/N=C/c1cc2c(cc1Br)OCO2 | 5.0* | -2.9 | 4.2 | 3.3 | · | 0.0 | 2.9
Cc1cc(=O)oc2c(C(=O)/C=C\c3cccs3)c(O)ccc12 | 5.2* | -6.0 | 0.6 | 2.6 | 2.8 | 0.0 | 6.3*
